KCNQ1 block: inhibitors of human KCNQ1 channel, primary screen, cell-based, thallium flux, high-throughput; B-score at 10 µM; 310,000 compounds, 1.3% hits; CHO-K1 KCNQ1, FluxOR thallium flux fluorescence; hits give high values; AID 2642, 2010;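 active means compounds whose thallium flux B-score, printed positive for inhibition, exceeds three library SD while starting fluorescence stays within three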;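 further: channel opened by potassium depolarization with thallium stimulus after 20 min compound exposure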
KCC2 mod: KCC2 cotransporter modulators, thallium flux, primary screen, cell-based, HEK293 KCC2, FluoZin-2 fluorescence, MLSMR; Solute carrier family 12 member 5 (Homo sapiens), Q9H2X9; KCC2 cells, thallium flux FluoZin-2 fluorescence; 190,000 compounds, 2.2% hits; B-score of Tl+ flux slope (higher = more flux/activation; lower = inhibition) at 10 µM;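 active means thallium flux slope and its plate-corrected score both differing from the plate sample mean at a set confidence after two filtering rounds, in either direction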;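 further: slope of fluorescence scaled to starting intensity during 10 to 20 s after thallium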
hERG rescue: hERG rescue from dofetilide block, primary screen, cell-based, CHO-hERG, FluxOR thallium flux, dofetilide IC70 | Voltage-gated inwardly rectifying potassium channel KCNH2 (Homo sapiens), Q12809 | dofetilide IC70 present | activation (rescue from dofetilide block), less the hit threshold, % at 10 µM | 310,000 compounds, 0.51% hits;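 active means activation above the mean of controls blocked by dofetilide plus 5 SD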;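 further: thallium influx through hERG after potassium depolarization seen as dye fluorescence rise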
KCNQ1 act: potentiators or activators of KCNQ1 channel, primary screen, cell-based, thallium flux, high-throughput. Potassium voltage-gated channel subfamily KQT member 1 (Homo sapiens), P51787. CHO-K1 KCNQ1, thallium flux FluxOR fluorescence; hits give high values. B-score at 10 µM. 310,000 compounds, 0.35% hits. AID 2648, 2010;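 active means fluorescence ratio B-score, a plate-corrected score, at least three library SD, with initial intensity B-score within 5 SD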
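Assay system: stable KCNQ1 CHO-K1 line; medium: assay buffer, equal DMSO in all wells; timing: 90 min dye loading and 20 min compound exposure, both at room temperature; technique: kinetic FluxOR thallium fluorescence, 10-s 1-Hz baseline, 110-s post-stimulus read; read-out basis: B score of baseline-normalized fluorescence ratio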
KCNK9 inh: KCNK9 potassium channel inhibitors, primary screen, HEK293 cells, thallium flux; Potassium channel subfamily K member 9 (Homo sapiens), Q9NPC2; FluxOR thallium flux fluorescence; hits give low values; B-score at 10 µM; 310,000 compounds, 1.2% hits; AID 488922, 2010;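 active means ratio B-score over 3 SD below the library mean, with starting fluorescence within 5 SD of its mean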;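 further: negative B-score means less thallium flux so channel inhibition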
KCNK3 inh: human KCNK3 channel inhibitors, primary screen, CHO cells, FluxOR thallium flux, B-score | Potassium channel subfamily K member 3 (Homo sapiens), O14649 | FluxOR fluorescence; hits give low values | B-score at 10 µM | 340,000 compounds, 0.84% hits | AID 602410, 2012;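 active means B-score under library mean minus 4 SD, starting fluorescence ratio at most library mean plus 5 SD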;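 further: more negative B-score means stronger inhibition of thallium flux through KCNK3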
Target sequence (O14649 whole entry, looked up): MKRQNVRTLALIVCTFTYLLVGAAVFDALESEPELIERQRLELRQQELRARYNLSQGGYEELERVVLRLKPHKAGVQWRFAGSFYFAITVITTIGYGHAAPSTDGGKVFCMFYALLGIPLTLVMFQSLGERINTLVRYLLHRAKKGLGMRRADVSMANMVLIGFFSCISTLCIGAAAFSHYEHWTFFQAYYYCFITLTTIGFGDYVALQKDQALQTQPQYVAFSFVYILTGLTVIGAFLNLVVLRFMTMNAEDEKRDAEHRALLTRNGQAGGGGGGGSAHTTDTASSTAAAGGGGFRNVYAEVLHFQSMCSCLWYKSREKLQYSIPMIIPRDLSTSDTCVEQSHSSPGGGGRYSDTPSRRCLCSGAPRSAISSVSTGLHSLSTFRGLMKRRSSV
KCNK9 block conf: KCNK9 potassium channel inhibitors, confirmation, HEK293 cells, thallium flux, duplicate. 4,900 compounds, 43% hits. FluxOR thallium flux fluorescence. shares compounds with KCNK9 inh. inhibition, % at 10 µM;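 active means thallium signal inhibited by more than 5 SD of the compound-free buffer control wells, on both duplicate plates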;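 further: 0% = assay buffer control wells without compound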
Kir21 sel: mouse Kir2.1 channel inhibition, confirmation, selectivity assay for KCNK9 modulator project, cell-based, HEK293, thallium flux. Kir2.1 cells, FluxOR thallium flux fluorescence. shares compounds with KCNK9 inh. inhibition, % at 10 µM. 4,900 compounds, 4% hits. AID 492993, 2010;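 active means thallium signal drop more than 5 SD beyond the mean of the no-compound control wells, seen in both duplicate plates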;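 further: signal is fluorescence rise after thallium addition divided by baseline fluorescence; plate controls were assay buffer only for no effect and full block by chlorpromazine control for full effect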
KCNK9 uninduced: thallium flux in non-induced HEK293 cells, confirmation, counter-screen for KCNK9 inhibitor project, cell-based, second counter screen, non-induced KCNK9-HEK293; 4,900 compounds, 40% hits; AID 492997, 2010; inhibition, % at 10 µM; shares compounds with KCNK9 inh; FluxOR thallium flux;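 active means thallium signal drop beyond 5 SD of the untreated control mean, on both duplicate plates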;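 further: plate controls were buffer only IC0 wells for no effect and SID17386958 at its maximal inhibitory level for full effect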
* = called active by the depositor; i = inactive; . = no result shown. In the library only some 4.1% were active in any assay of this set; here they are far more common.

SMILES	KCNQ1 block	KCC2 mod	hERG rescue	KCNQ1 act	KCNK9 inh	KCNK3 inh	KCNK9 block conf	Kir21 sel	KCNK9 uninduced
CCc1ccc(CN(C)C(=O)CCc2nc3ccccc3n(-c3ccc(OC)cc3)c2=O)cc1	i	-0.41	-15	i	i	i	i	i	25%*
COc1cc(NS(=O)(=O)c2ccc(NC(=S)NC(=O)c3sc4ccccc4c3Cl)cc2)nc(OC)n1	i	-0.18	-20	i	i	i	i	i	i
O=C(Nc1ccccc1)c1ccccc1OCc1cccc([N+](=O)[O-])c1	i	-1.4	-11	i	-12*	i	i	i	28%*
COc1cccc(-n2cc(-c3ccc(F)cc3)[nH]c2=S)c1	i	.	1	i	i	i	.	.	.
O=C(COC(=O)C1CCN(c2ccc(C(F)(F)F)cn2)CC1)c1cccc(Br)c1	i	.	-16	i	i	i	.	.	.
CC(=O)c1ccc(N2CCN(C(=O)c3ccccc3SCC(=O)NCc3ccco3)CC2)c(F)c1	.	.	.	.	.	i	.	.	.
C#Cc1ccc([C@H]2C=C(C(=O)N3CCN(Cc4ccccc4)CC3)O[C@@H](OCc3ccc(CO)cc3)C2)cc1	i	-0.45	-9	i	i	i	i	i	i
CCCCCCCCC(=O)N/N=C(\C)c1ccc(O)cc1O	i	-0.38	-16	i	-10*	i	57%*	i	42%*
COc1ccc(/C=C(\C#N)C(=O)NCCc2ccccc2)cc1OCc1ccccc1	i	-0.53	-19	i	i	i	i	i	i
Cc1nc(C(=O)N2CCc3c([nH]c4ccccc34)C2c2cc(F)ccc2F)cs1 (stereo not given)	i	-0.92	-14	i	-10*	i	46%*	i	31%*
CC1C(=NO)C(C)C(c2ccc(N(C)C)cc2)NC1c1ccc(N(C)C)cc1 (stereo not given)	i	0.5	-4	i	i	i	i	i	i
O=C(Cc1c(Cl)cccc1Cl)OCC(=O)N1CCc2ccccc2C1	i	-0.71	-12	i	i	i	i	i	i
Cc1cc(C2(c3ccc(O)c(C)c3)OC(=O)c3ccccc32)ccc1O	i	1.6	-6	i	-12*	i	55%*	i	i
COc1ccc(CNC(=O)Cn2cnc3c(NCc4ccccc4)ncnc32)cc1	.	.	.	.	.	i	.	.	.
CN(Cc1cccc(Cl)c1Cl)C(=O)c1cccc(S(=O)(=O)N2CCN(Cc3ccccc3)CC2)c1	i	.	-10	i	i	i	i	i	i
O=C1c2ccccc2C(=O)N1Cc1nc(-c2ccccc2)no1	i	.	-8	i	i	i	i	i	i
COc1ccc(-n2c(SCCC#N)nnc2-c2cc(Cl)ccc2OC)cc1Cl	i	.	-16	i	-11*	i	29%*	i	41%*
CCOc1ccccc1NC1=C(Cl)C(=O)N(c2ccc(OC)cc2)C1=O	i	-0.53	-12	i	-17*	i	64%*	i	42%*
CCC(C)c1ccccc1N1CC(C(=O)N2CCN(S(=O)(=O)c3cccc([N+](=O)[O-])c3)CC2)CC1=O (stereo not given)	.	.	.	.	.	i	.	.	.
N#Cc1nc(COc2ccc(F)cc2)oc1N1CCCCC1	i	-1.1	-14	i	i	i	i	i	i
CCOc1ccc(N=C(C)c2ccccc2O)cc1	i	-0.39	-1	i	i	i	.	.	.
CC(CNC(=O)CN1C(=O)NC2(CCOc3ccccc32)C1=O)c1ccccc1 (stereo not given)	.	.	.	.	.	i	.	.	.
CCN(CC)S(=O)(=O)c1cc(NC(=O)C(C)N(C)CC(=O)Nc2c(C)cccc2C)ccc1C (stereo not given)	i	-1.6	-11	i	-10*	i	52%*	i	36%*
O=S(=O)(Nc1ccc2c(c1)OCCO2)c1c(F)cccc1F	i	.	-6	i	i	i	.	.	.
CC1CN(S(=O)(=O)c2cccc(C(=O)N(CCc3ccccc3)Cc3ccccc3)c2)CC(C)O1 (stereo not given)	i	.	-8	i	i	i	i	i	i
SMILES	KCNQ1 block	KCC2 mod	hERG rescue	KCNQ1 act	KCNK9 inh	KCNK3 inh	KCNK9 block conf	Kir21 sel	KCNK9 uninduced
COc1cccc(C(=O)OCCN2CCCCC2)c1	i	-0.32	-8	i	i	i	i	i	i
Cc1ccc(C)c(NC(=O)c2ccc(S(=O)(=O)N(C)CC3CCCO3)cc2)c1 (stereo not given)	i	.	-7	i	i	i	.	.	.
CCOC(=O)C1=C(CSc2nc(-c3ccccc3)ccc2C#N)OC(N)=C(C#N)C1c1ccccc1 (stereo not given)	i	-0.2	-12	i	-13*	i	47%*	i	38%*
COc1cc(OC)cc(N2C(=O)CC(N3CCC(C(=O)N4CCCCC4)CC3)C2=O)c1 (stereo not given)	i	.	-4	i	i	i	.	.	.
COC(=O)[C@H](C)N(Cc1ccc(Cl)c(Cl)c1)S(=O)(=O)CCNC1CCCC1	.	.	.	.	.	i	.	.	.
CC(CC(=O)Nc1ccc(S(=O)(=O)Nc2ncccn2)cc1)c1ccccc1 (stereo not given)	i	.	-3	i	i	i	.	.	.
CC(=O)c1cccc(CN2CCCC(N3CCN(c4ccccc4F)CC3)C2)c1 (stereo not given)	i	.	-4	i	i	i	i	i	i
O=C(N1CCOCC1)n1cnc2ccccc21	i	-0.29	-3	i	i	i	.	.	.
CC(C)OC(=O)CN1CCN(C2c3ccccc3-c3ccccc32)CC1	i	.	-6	i	i	i	i	i	i
CCC1=NN(C(=O)c2cccc(Br)c2)C(O)(c2ccc(Br)cc2)C1 (stereo not given)	8*	6.5*	-14	i	-10*	i	42%*	i	26%*
O=C(Cn1cc2c(n1)CCCC2)Nc1cc(-c2cccc(Cl)c2)no1	i	0.52	-5	i	-15*	i	60%*	i	i

From PubChem
